Laboratory results taken from ChEMBL document CHEMBL5131497, “Design, Synthesis, and Characterization of TNP-2198, a Dual-Targeted Rifamycin-Nitroimidazole Conjugate with Potent Activity against Microaerophilic and Anaerobic Bacterial Pathogens” (J Med Chem, 2022).
Values after ≈ are worked out from the molar mass of the structure shown. Active and inactive are the calls of the source. The calls are words filed in the database; no cut-off is given here.

Tests used:
[1] = Drug distribution in Sprague-Dawley rat vaginal tissue measured at 6 hrs; type: ADME, tissue-based, Vagina; settings: female, read-out: Ct
Outline: (§1)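 Sprague–Dawley rats were dosed with TNP-2198. Concentrations were measured in plasma (ng/mL) and in tissues or contents (ng/g) at 0.5, 2, 6, 12 and 24 h after dosing. Values below the limit of quantification are reported as BLOQ.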

Helicobacter pylori [2] = test: Antibacterial activity against rifampicin-resistant Helicobacter pylori CB1903 harboring rpoBD530V mutant measured after 5 days by agar dilution method; type: functional; settings: CB1903, 120 h, time 5 day
Outline: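 Agar dilution per CLSI. Wild-type ATCC 700392 (CB1531) and its derivatives carry defined resistance determinants. Drugs, alone or in 1:1 molar mixtures, were diluted 2-fold from 100× stocks into Mueller–Hinton agar with aged (≥2 weeks) sheep blood (5% v/v). MIC read after 5 days at 35 °C under microaerobic conditions from a campylobacter gas-generating system.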

[3] = Drug distribution in Sprague-Dawley rat stomach content measured at 2 hrs; type: ADME, tissue-based; settings: read-out: Ct; outline: as §1
Helicobacter pylori [4] = test: Antibacterial activity against Helicobacter pylori clinical isolate USA; type: functional
Clostridium sporogenes = test: Antibacterial activity against Clostridium sporogenes ATCC 19404; type: functional
[5] = AUC in C57BL/6 mouse at 5 mg/kg, iv; type: ADME, organism-based; set-up: dose 5 mg/kg, route iv; settings: in vivo
Outline: (§2)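 Plasma PK after single intravenous or oral dosing. Mice C57BL/6 at 5 mg/kg IV or 20 mg/kg PO; Sprague–Dawley rats at 10 mg/kg IV or 50 mg/kg PO; beagle dogs at 5 mg/kg IV or 25 mg/kg PO. AUC reported in ng·h/mL. Clearance from the IV arms in mL/min·kg.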

Syrian golden hamster = test: Antibacterial activity against Clostridioides difficile UNT-103-1 infected in Syrian hamster assessed as mortality at 5 mg/kg, po administered once a daily for 5 days after 18 hrs post 10 mg/kg clindamycin treatment and measured after 7 to 9 days; type: functional, Mesocricetus auratus; settings: time 7-9 day
Outline: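 Male Golden Syrian hamsters (80-90 g), housed singly, were gavaged with C. difficile UNT103-1 grown in sporulation medium broth and diluted to OD600 1 in prereduced broth. […] From 18 h later, drug or vehicle was given by oral gavage once daily for 5 days. Survival was recorded through day 21.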

[6] = Half life in Sprague-Dawley rat at 50 mg/kg, po; type: ADME, organism-based; settings: in vivo
[7] = Drug distribution in Sprague-Dawley rat ascites fluid measured at 24 hrs; type: ADME, tissue-based, Ascitic fluid; settings: in vivo, BLD = below limit of detection; outline: as §1
Bifidobacterium longum = test: Antibacterial activity against Bifidobacterium longum ATCC 15707; type: functional
Fusobacterium nucleatum [8] = test: Antibacterial activity against Fusobacterium nucleatum ATCC 10953; type: functional
[9] = Drug distribution in Sprague-Dawley rat gums measured at 2 hrs; type: ADME, tissue-based, Gingiva; settings: read-out: Ct; outline: as §1
Actinomyces naeslundii = test: Antibacterial activity against Actinomyces naeslundii ATCC 1210; type: functional
Gardnerella vaginalis = test: Resistance development in Gardnerella vaginalis MMX 5973 assessed as spontaneous resistance frequency using at 4.50 x 10^8 CFU inoculum at 4 ug/ml; type: functional; settings: dose 4 µg/ml
Outline: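 Resistant colonies were counted at each drug concentration in two separate tests (test 1, test 2) and averaged. The spontaneous resistance frequency was taken from the mean colony count relative to the inoculum plated. Drug levels tested were 0.5, 1, 2 and 4 µg/mL, and a mutation prevention concentration (MPC) was also reported.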

[10] = AUC in C57BL/6 mouse at 20 mg/kg, po; type: ADME, organism-based; set-up: dose 20 mg/kg, route po; settings: in vivo; outline: as §2
[11] = Drug distribution in Sprague-Dawley rat large intestine content measured at 6 hrs; type: ADME, tissue-based; settings: read-out: Ct; outline: as §1
[12] = Drug distribution in Sprague-Dawley rat vaginal secretion measured at 0.5 hrs; type: ADME, tissue-based, Vaginal fluid; settings: female, read-out: Ct; outline: as §1
[13] = Drug distribution in Sprague-Dawley rat large intestine content measured at 24 hrs; type: ADME, tissue-based; settings: read-out: Ct; outline: as §1
Clostridioides difficile [14] = test: Antibacterial activity against Clostridioides difficile clinical isolate USA; type: functional
Fusobacterium nucleatum [15] = test: Antibacterial activity against Fusobacterium nucleatum ATCC 25586; type: functional
Helicobacter pylori [16] = test: Bactericidal activity against Helicobacter pylori ATCC 700824 assessed as reduction in CFU at 4 to 16 times MIC by time kill assay; type: functional, organism-based
[17] = Drug distribution in Sprague-Dawley rat stomach content measured at 6 hrs; type: ADME, tissue-based; settings: read-out: Ct; outline: as §1
[18] = Drug distribution in Sprague-Dawley rat stomach tissue measured at 2 hrs; type: ADME, tissue-based; settings: read-out: Ct; outline: as §1
[19] = Tmax in C57BL/6 mouse at 20 mg/kg, po; type: ADME, organism-based; settings: in vivo
[20] = Drug distribution in Sprague-Dawley rat plasma measured at 2 hrs; type: ADME, cell-free; outline: as §1
[21] = Drug distribution in Sprague-Dawley rat brain measured at 0.5 hrs; type: ADME, tissue-based; settings: read-out: Ct; outline: as §1
[22] = Volume of distribution at steady state in Sprague-Dawley rat at 10 mg/kg, iv; type: ADME, organism-based; settings: in vivo, read-out: Vdss
[23] = Antibacterial activity against Mobiluncus mulieris ATCC 35243; type: functional
[24] = Volume of distribution at steady state in C57BL/6 mouse at 5 mg/kg, iv; type: ADME, organism-based; settings: in vivo, read-out: Vdss
Clostridioides difficile [25] = test: Antibacterial activity against rifampicin/fluoroquinolone-resistant Clostridioides difficile CB1942 harboring rpoBQ489K/gyrAD71Y/T82A mutant measured after 3 days; type: functional; settings: CB1942, 72 h, time 3 day
[26] = Drug distribution in Sprague-Dawley rat vaginal tissue measured at 0.5 hrs; type: ADME, tissue-based, Vagina; settings: female, read-out: Ct; outline: as §1
[27] = Drug distribution in Sprague-Dawley rat plasma measured at 0.5 hrs; type: ADME, cell-free; outline: as §1
[28] = Drug distribution in Sprague-Dawley rat stomach tissue measured at 24 hrs; type: ADME, tissue-based; settings: read-out: Ct; outline: as §1
[29] = Drug distribution in Sprague-Dawley rat gums measured at 0.5 hrs; type: ADME, tissue-based, Gingiva; settings: read-out: Ct; outline: as §1
Clostridioides difficile [30] = test: Resistance development in Clostridioides difficile MMX 4381 assessed as spontaneous resistance frequency using at 1.23 x 10^9 CFU inoculum at 4 ug/ml; type: functional; settings: dose 4 µg/ml
[31] = Drug distribution in Sprague-Dawley rat stomach tissue measured at 12 hrs; type: ADME, tissue-based; settings: read-out: Ct; outline: as §1
Clostridioides difficile [32] = test: Antibacterial activity against Clostridioides difficile clinical isolate China; type: functional
[33] = Volume of distribution at steady state in Beagle dog at 5 mg/kg, iv; type: ADME, organism-based, Canis lupus familiaris; settings: in vivo, read-out: Vdss
[34] = Drug distribution in Sprague-Dawley rat stomach tissue measured at 6 hrs; type: ADME, tissue-based; settings: read-out: Ct; outline: as §1
Helicobacter pylori [35] = test: Antibacterial activity against Helicobacter pylori clinical isolate China; type: functional
[36] = Drug distribution in Sprague-Dawley rat large intestine tissue measured at 6 hrs; type: ADME, tissue-based; settings: read-out: Ct; outline: as §1
Helicobacter pylori [37] = test: Resistance development in Helicobacter pylori MMX 3719 assessed as mutation prevention concentration using at 1.90 x 10^8 CFU inoculum; type: functional; settings: dose 0.5 µg/ml
Outline: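 H. pylori MMX 3719 exposed to 0.5, 1, 2 and 4 µg/mL drug with an inoculum of 1.90×10^8 CFU at each level. Two independent tests were run, and resistant colonies were counted and averaged. A spontaneous resistance frequency was reported for each concentration, and the MPC was taken across the concentrations tested.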

Veillonella parvula = test: Antibacterial activity against Veillonella parvula ATCC 17745 MMX 1272; type: functional
Clostridioides difficile [38] = test: Antibacterial activity against fluoroquinolone-resistant Clostridioides difficile CB1939 measured after 3 days; type: functional; settings: CB1939, 72 h, time 3 day

CO[C@H]1/C=C/O[C@@]2(C)Oc3c(C)c(O)c4c(c3C2=O)C2=NC3(CCN(CCn5c([N+](=O)[O-])cnc5C)CC3)NC2=C(NC(=O)/C(C)=C\C=C\[C@H](C)[C@H](O)[C@@H](C)[C@@H](O)[C@@H](C)[C@H](OC(C)=O)[C@@H]1C)C4=O [RIFASUTENIZOL]
concentration at 6 h [1]: 2590 ng/g | MIC (Helicobacter pylori [2]): 0.125 µg/mL (≈ 0.132 µM) | concentration at 2 h [3]: 1.75e+06 ng/g | MIC (Helicobacter pylori [4]): ≤ 0.001 µg/mL | MIC90 (Helicobacter pylori [4]): 0.125 µg/mL (≈ 0.132 µM) | MIC (Clostridium sporogenes): 0.015 µg/mL (≈ 0.0159 µM) | AUC [5]: 3760 ng·h/mL | Activity (Syrian golden hamster): 10% | half-life [6]: 56.4 min | Ct [7]: Bld | MIC (Bifidobacterium longum): 0.015 µg/mL (≈ 0.0159 µM) | MIC (Fusobacterium nucleatum [8]): 0.12 µg/mL (≈ 0.127 µM) | concentration at 2 h [9]: 6040 ng/g | MIC (Actinomyces naeslundii): 0.001 µg/mL (≈ 0.00106 µM) | Activity (Gardnerella vaginalis): <2 10^-9No_unit | AUC [10]: 3040 ng·h/mL | concentration at 6 h [11]: 84300 ng/g | concentration at 0.5 h [12]: 4190 ng/g | concentration at 24 h [13]: 53.9 ng/g | MIC (Clostridioides difficile [14]): 0.002 µg/mL (≈ 0.00212 µM) | MIC90 (Clostridioides difficile [14]): 1 µg/mL (≈ 1.06 µM) | MIC (Fusobacterium nucleatum [15]): 0.001 µg/mL (≈ 0.00106 µM) | Activity (Helicobacter pylori [16]): Active | concentration at 6 h [17]: 28800 ng/g | concentration at 2 h [18]: 72500 ng/g | Tmax [19]: 30 min | concentration at 2 h [20]: 2640 ng/mL | concentration at 0.5 h [21]: 114 ng/g | Vd [22]: 1.6 L/kg | MIC [23]: 0.001 µg/mL (≈ 0.00106 µM) | Vd [24]: 0.9 L/kg | MIC (Clostridioides difficile [25]): 0.06 µg/mL (≈ 0.0636 µM) | concentration at 0.5 h [26]: 2800 ng/g | concentration at 0.5 h [27]: 1700 ng/mL | concentration at 24 h [28]: 14.4 ng/g | concentration at 0.5 h [29]: 3470 ng/g | Activity (Clostridioides difficile [30]): <8 10^-9No_unit | concentration at 12 h [31]: 114 ng/g | MIC (Clostridioides difficile [32]): ≤ 0.06 µg/mL | MIC90 (Clostridioides difficile [32]): 1 µg/mL (≈ 1.06 µM) | Vd [33]: 2.8 L/kg | concentration at 6 h [34]: 10600 ng/g | MIC (Helicobacter pylori [35]): ≤ 0.002 µg/mL | concentration at 6 h [36]: 3660 ng/g | Activity (Helicobacter pylori [37]): <=0.5 ug ml-1 | MIC (Veillonella parvula): 2 µg/mL (≈ 2.12 µM) | MIC (Clostridioides difficile [38]): ≤ 0.002 µg/mL
